Activity calls are given as the source filed them.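 The calls were made as follows: active = growth inhibition of at least 50% in any replicate; inactive = growth inhibition below 50% in every replicate.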

The experiment in a line: antiplasmodial activity in infected erythrocytes – cell-based, radiolabel, 3D7, RBCs, Set2, M18AAP inhibitor project, late-stage follow-up (AID 720736). Particulars: P. falciparum 3D7 in RBCs, 3H-hypoxanthine incorporation, 48 h, at 10 µM, stronger effect = higher value. The method, boiled down:
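material = P. falciparum 3D7-infected RBCs | medium = hypoxanthine-free RPMI medium with 10% serum | timing = 48 h exposure, 37 °C, 5% O2/5% CO2/90% N2 | measured by = 3H-hypoxanthine uptake by beta counting | evaluation = % growth inhibition versus vehicle-treated parasites, background-subtracted | controls = vehicle-treated parasites and uninfected RBCs | repeats = triplicate wells per compound in one or two runs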

Take `Cc1c(OCc2ccccc2)c(=O)ccn1CCNc1c2ccccc2nc2ccccc12`: the growth inhibition runs as follows: (run 1) 94%; (run 2) 99%.
On to `COc1ccc(CCNc2ccnc3c(F)cccc23)cc1OC`, for which the growth inhibition (run 1) was 26% (inactive).
As for `Oc1ccc(CCN2CCc3ccccc3C2)cc1O`, the growth inhibition is 52% (run 1) and 62% (run 2).
Take `COc1ccc(CCN2CCN(C)CC2)cc1OC`: the growth inhibition runs as follows: (run 1) 0% (inactive); (run 2) 5% (inactive).
As for `Oc1ccc(C2CCN(c3ccnc4ccccc34)C2)cc1O` (stereo unspecified), the growth inhibition (run 1) was 95%.
On the same count and under the same terms, the same measure for `COc1cc(Br)c(CCNc2c3c(nc4ccccc24)CCCC3)cc1OC`: 96%; for `COc1ccc(CCN(C)c2ccnc3c(C)cccc23)cc1OC`: 5% (inactive).
Consider `COc1ccc(CCNc2ccc3ccccc3c2)cc1OC`, for which the growth inhibition (run 1) was 0% (inactive) and the growth inhibition (run 2) is 3% (inactive).
For `COc1ccc(CCNc2c3c(nc4ccc(C)cc24)CCCC3)cc1OC`, under “run 1”, the growth inhibition was 27% (inactive).
`COc1ccc(CCCN2CCN(C)CC2)cc1OC`: under “run 1”, the growth inhibition was 0% (inactive).
In the case of `COc1ccc(CCN(C)c2ccnc3cc(Cl)ccc23)cc1OC`, the growth inhibition is 97% (run 1) and 92% (run 2).
Take `Oc1ccc(CCNC2CCN(Cc3ccccc3)CC2)cc1O`: the growth inhibition is 90% (run 1) and 95% (run 2).
Turning to `COc1ccc(CCNc2ccnc3cc(Cl)ccc23)cc1OC`, where the note is “run 1”, the growth inhibition is 69%.
On the same count and under the same terms, the same measure for `CN(CCc1ccc(O)c(O)c1)c1ccnc2cc(Cl)ccc12`: 0% (inactive); for `CCOc1ccc2nccc(N(C)CCc3ccc(OC)c(OC)c3)c2c1`: 15% (inactive).
On to `COc1ccc(CCNc2ccncc2)cc1OC`, for which the growth inhibition reads like this: (run 1) 6% (inactive); (run 2) 12% (inactive).
Regarding `Oc1ccc(CCNc2ccnc3cc(Cl)ccc23)cc1O`, the growth inhibition (run 1) is 92%.
Take `COc1ccc(C2CCN(c3ccnc4ccccc34)CC2)cc1OC`: under “run 1”, the growth inhibition was 1% (inactive).
On the same count and under the same terms, then `Cc1cccc2c(N(C)CCc3ccc(O)c(O)c3)ccnc12`, with 5% (inactive).
Regarding `COc1ccc(CCCNc2c3c(nc4ccccc24)CCCC3)cc1OC`, the growth inhibition (run 1) was 4% (inactive).
For `COc1ccc(CCCNc2c3ccccc3nc3ccccc23)cc1OC`, the growth inhibition runs as follows: (run 1) 88%; (run 2) 95%.
`CN(CCCc1ccc(O)c(O)c1)c1c2ccccc2nc2ccccc12`: the growth inhibition (run 1) is 21% (inactive).
Same read-out and setting: the same measure for `Cc1cc(N(C)CCc2ccc(O)c(O)c2)c2ccccc2n1`: 6% (inactive); for `COc1ccc(CCNc2cc(C)nc3ccccc23)cc1OC`: 26% (inactive).
As to `CN1CCN(CCc2ccc(O)c(O)c2)CC1`, the growth inhibition (run 1) is 4% (inactive) and the growth inhibition (run 2) was 0% (inactive).
As for `NCCNc1c2ccccc2nc2ccccc12`, the growth inhibition was 100% (run 1) and 99% (run 2).
As to `COc1ccc(CCNc2ccnc3c(C)cccc23)cc1OC`, the growth inhibition (run 1) was 20% (inactive).
`Oc1ccc(CCNc2cncc3ccccc23)cc1O`: the growth inhibition by setting is: (run 1) 38% (inactive); (run 2) 27% (inactive).
On to `COc1ccc(CCN(C)c2c3ccccc3nc3ccccc23)cc1OC`, for which the growth inhibition (run 2) is 98%.
In the case of `COc1ccc(CCN(C)c2ncnc3ccccc23)cc1OC`, for the setting “run 1”, the growth inhibition is 3% (inactive).
In the case of `COc1ccc(C2CCN(c3ccnc4ccccc34)C2)cc1OC` (stereo unspecified), the growth inhibition (run 1) was 94%.
In the case of `COc1ccc(CCNC2CCN(Cc3ccccc3)CC2)cc1OC`, the growth inhibition (run 1) was 88% and the growth inhibition (run 2) is 93%.
`CN(CCCc1ccc(O)c(O)c1)c1ccnc2ccccc12`: the growth inhibition (run 1) is 0% (inactive).
Turning to `COc1ccc(CCNc2cccc3ccccc23)cc1OC`, the growth inhibition (run 1) is 9% (inactive) and the growth inhibition (run 2) is 20% (inactive).
Consider `COc1ccc(CCNC(=O)c2cc(C)ccc2N)cc1OC`, for which, for the setting “run 1”, the growth inhibition is 0% (inactive).
In the case of `CN(CCc1ccc(O)c(O)c1)c1ccnc2ccccc12`, the growth inhibition (run 1) was 91% and the growth inhibition (run 2) is 95%.
Consider `Oc1ccc(CCNc2c3ccccc3nc3ccccc23)cc1`, for which the growth inhibition is 95% (run 1) and 95% (run 2).
For the compound `CN(CCc1ccc(O)c(O)c1)c1c2ccccc2nc2ccccc12`, the growth inhibition (run 1) was 5% (inactive).
Consider `COc1cc(Br)c(CCNc2ccnc3ccccc23)cc1OC`, for which the growth inhibition (run 1) was 90%.
With `CCN(CCc1ccc(O)c(O)c1)c1c2ccccc2nc2ccccc12`, the growth inhibition (run 1) was 20% (inactive).
On to `CN(CCc1ccc(O)c(O)c1)c1ccnc2c(F)cccc12`, for which the growth inhibition (run 1) was 3% (inactive).
Consider `CCOc1ccc2nccc(NCCc3ccc(OC)c(OC)c3)c2c1`, for which the growth inhibition (run 1) was 72%.
Take `Oc1ccc(CCNc2ccnc3c(F)cccc23)cc1O`: the growth inhibition (run 1) was 0% (inactive).
For `Oc1ccc(CCNc2ccc3ccccc3c2)cc1O`, the growth inhibition was 21% (inactive) (run 1) and 18% (inactive) (run 2).
For `Oc1ccc(CCCNc2c3c(nc4ccccc24)CCCC3)cc1O`, where the note is “run 1”, the growth inhibition is 12% (inactive).
For the compound `COc1ccc(CCNc2cncc3ccccc23)cc1OC`, the growth inhibition is 65% (run 1) and 63% (run 2).
As to `O=C(O)CCCNc1c2ccccc2nc2ccccc12`, the growth inhibition was 0% (inactive) (run 1) and 15% (inactive) (run 2).
In the case of `CN(CCc1ccc(O)c(O)c1)c1ncnc2ccccc12`, the growth inhibition (run 1) was 1% (inactive).
Same read-out and setting: the same measure for `Oc1ccc(C2CCCN(c3ccnc4ccccc34)C2)cc1O` (stereo unspecified): 50%.
Take `O=c1ccn(CCNc2c3ccccc3nc3ccccc23)cc1OCc1ccccc1`: the growth inhibition runs as follows: (run 1) 92%; (run 2) 84%.
With `CN(CCc1ccc(O)c(O)c1)c1ccncc1`, the growth inhibition was 3% (inactive) (run 1) and 13% (inactive) (run 2).
In the case of `COc1ccc(CCNC2CCN(C)CC2)cc1OC`, the growth inhibition (run 1) is 0% (inactive) and the growth inhibition (run 2) is 0% (inactive).
Regarding `COc1ccc(CCN(C)c2ccnc3c(F)cccc23)cc1OC`, under “run 1”, the growth inhibition was 5% (inactive).
In the case of `CCN(CCc1ccc(OC)c(OC)c1)c1c2ccccc2nc2ccccc12`, for the setting “run 1”, the growth inhibition was 18% (inactive).
For `Oc1ccc(CCCNc2c3ccccc3nc3ccccc23)cc1O`, the growth inhibition by setting is: (run 1) 91%; (run 2) 93%.
Regarding `CCN(CC)Cc1cc(Nc2ccnc3cc(Cl)ccc23)ccc1O`, the growth inhibition (run 1) was 98%.
As to `COc1ccc(CCNc2c3ccccc3nc3ccccc23)cc1OC`, the growth inhibition by setting is: (run 1) 98%; (run 2) 100%.
For `COc1ccc(CCCN(C)c2c3ccccc3nc3ccccc23)cc1OC`, the growth inhibition (run 1) is 17% (inactive).
For the compound `CC(C)(CNc1ccnc2ccccc12)c1ccc(O)c(O)c1`, for the setting “run 1”, the growth inhibition was 35% (inactive).
As for `O=C(O)CCCCNc1c2ccccc2nc2ccccc12`, the growth inhibition (run 1) was 27% (inactive) and the growth inhibition (run 2) is 20% (inactive).
As for `COc1ccc(CCN(C)c2ccncc2)cc1OC`, the growth inhibition was 0% (inactive) (run 1) and 0% (inactive) (run 2).
In the case of `COc1ccc(CNc2c3ccccc3nc3ccccc23)cc1OC`, the growth inhibition was 100% (run 1) and 99% (run 2).
Consider `COc1ccc(CCNC(c2ccccc2)c2ccccc2)cc1OC`, for which, under “run 1”, the growth inhibition was 0% (inactive).
In the case of `COc1ccc(CCN(C)c2ccnc3ccccc23)cc1OC`, the growth inhibition is 95% (run 1) and 94% (run 2).
`Oc1ccc(CCNc2c3c(nc4ccccc24)CCCC3)cc1O`: the growth inhibition by setting is: (run 1) 90%; (run 2) 95%.
Consider `CN1CCN(CCCc2ccc(O)c(O)c2)CC1`, for which the growth inhibition is, setting by setting: (run 1) 5% (inactive); (run 2) 0%.
`COc1ccc(CCNc2ncnc3ccccc23)cc1OC`: for the setting “run 1”, the growth inhibition was 5% (inactive).
For the compound `Oc1ccc(C2CCN(c3ccnc4ccccc34)CC2)cc1O`, the growth inhibition (run 1) is 76%.
Take `COc1ccc(CCNc2c3c(nc4ccccc24)CCCC3)cc1OC`: the growth inhibition by setting is: (run 1) 38% (inactive); (run 2) 55%.
With `CC(Cc1ccc(O)c(O)c1)Nc1ccnc2ccccc12` (stereo unspecified), where the note is “run 1”, the growth inhibition is 19% (inactive).
Consider `COc1ccc(CCN2CCc3ccccc3C2)cc1OC`, for which the growth inhibition by setting is: (run 1) 0% (inactive); (run 2) 3% (inactive).
On the same counts, the results for `Oc1ccc(CCNc2cccc3ccccc23)cc1O` are 16% (inactive) and 22% (inactive).
As to `COc1cccc(CCNc2c3ccccc3nc3ccccc23)c1`, the growth inhibition by setting is: (run 1) 100%; (run 2) 99%.
For the compound `COc1ccc(CCNc2c3ccccc3nc3ccccc23)cc1`, the growth inhibition is 100% (run 1) and 98% (run 2).
As to `Cc1cccc2c(NCCc3ccc(O)c(O)c3)ccnc12`, under “run 1”, the growth inhibition was 56%.
`COc1cc(Br)c(CCNc2c3ccccc3nc3ccccc23)cc1OC`: the growth inhibition (run 1) was 95%.
With `Oc1ccc(CCNC(c2ccccc2)c2ccccc2)cc1O`, the growth inhibition is 47% (inactive) (run 1) and 57% (run 2).
For the compound `Cc1nc(NCCc2ccc(O)c(O)c2)c2c3c(sc2n1)CCC3`, where the note is “run 1”, the growth inhibition was 0% (inactive).
Take `Oc1cccc(CCNc2ccnc3ccccc23)c1O`: the growth inhibition (run 1) was 97%.
With `Oc1ccc(CCNc2ccnc3ccccc23)cc1O`, the growth inhibition was 89% (run 1) and 98% (run 2).

(Values after PubChem BioAssay AID720736 (The Scripps Research Institute Molecular Screening Center, 2013).)
